# Assay results taken from ChEMBL document CHEMBL1275449, “Potent in vitro antifungal activities of naturally occurring acetylenic acids” (Antimicrob Agents Chemother, 2008).
# The source made the active and inactive calls. The rule behind the calls is not given here.
# Columns and labels:
# Candida albicans [1] = assay: Antifungal activity against Fluconazole resistant Candida albicans clinical isolate 17 after 48 hrs by CLSI method; format: functional, organism-based
# How it was run: (§1)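 CLSI broth microdilution. Colonies from 24–72 h SD agar suspended in saline and sized by OD630 standard curve. Inoculum 1.5 × 10³ CFU/ml (final) in RPMI 1640 (0.2% dextrose, 0.03% glutamine, 0.165 M MOPS, pH 7.0). Twofold dilutions (11 levels) from 20% DMSO-saline, in duplicate. 35°C for 48 h, OD530 read before and after. IC50 fitted from % growth. MIC: no detectable growth. MFC: subculture onto SD agar.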
# KB = assay: Cytotoxicity against human KB cells up to 32 uM by neutral red method; format: cell-based
# How it was run: (§2)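 Neutral red uptake cytotoxicity, top concentration 32 μM.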
# [2] = tested on: Trichophyton mentagrophytes; assay: Antifungal activity against Trichophyton mentagrophytes ATCC 9533 by CLSI method; format: functional, organism-based
# How it was run: (§3)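 Growth scraped from 1- to 6-week-old potato dextrose slants and filtered through Miracloth. Diluted in 5% Alamar blue-RPMI 1640 (MOPS pH 7.0) to 2.7 × 10⁴ CFU/ml. Eleven twofold dilutions in duplicate. Fluorescence at 544 nm excitation/590 nm emission read before and after 35°C, 5 days. IC50 fitted from percent growth. MIC taken as no detectable growth; MFC from clear or blue wells plated on PD agar.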
# Candida albicans [3] = assay: Antifungal activity against Candida albicans ATCC 60193 at 178.3 uM after 48 hrs by CLSI method; format: functional, organism-based
# How it was run: (§4)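 Candida inocula came from 24–72-h SD agar colonies suspended in saline. They were diluted by OD630 standard curve into RPMI 1640 (0.2% dextrose, 0.03% glutamine, 0.165 M MOPS, pH 7.0) to 1.5 × 10³ CFU/ml. Compounds were run as 11 twofold dilutions in 20% DMSO-saline, in duplicate, at 35°C for 48 h, with OD530 read before and after. Percent growth at the top concentration, IC50, MIC, and MFC (SD agar plating) were derived.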
# Aspergillus fumigatus [4] = assay: Antifungal activity against Aspergillus fumigatus ATCC 204305 after 48 h by CLSI method; details: ATCC 204305, 48 h
# Candida albicans [5] = assay: Antifungal activity against Fluconazole resistant Candida albicans isolate 17 at 178.3 uM after 48 hrs by CLSI method; format: functional, organism-based
# How it was run: (§5)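 Candida in CLSI broth microdilution. Saline colony suspension set to 1.5 × 10³ CFU/ml (final) in MOPS-buffered RPMI 1640, pH 7.0. Test agent given as twofold serial dilutions in 20% DMSO-saline, duplicate wells. 35°C for 48 h. Growth read as OD530 before and after incubation. Percent inhibition scored at the highest test concentration.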
# SK-OV-3 = assay: Cytotoxicity against human SKOV3 cells up to 32 uM by neutral red method; format: cell-based; how it was run: as §2
# Candida albicans [6] = assay: Antifungal activity against Fluconazole resistant Candida albicans isolate 1 at 178.3 uM after 48 hrs by CLSI method; format: functional, organism-based; how it was run: as §5
# Mus musculus = assay: Toxicity in mouse up to 34 umol/kg/day, ip for 3 days; format: organism-based; details: in vivo, 72 h
# Candida parapsilosis = assay: Antifungal activity against Candida parapsilosis ATCC 22019 at 178.3 uM after 48 hrs by CLSI method; format: functional, organism-based
# How it was run: (§6)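 Yeast suspensions made from 3-5 colonies off 24-72 h SD agar plates in saline. They were diluted by OD630 standard curve in RPMI 1640 (0.2% dextrose, 0.03% glutamine, 0.165 M MOPS, pH 7.0) to 1.5 × 10³ CFU/ml. Twofold dilutions (11 concentrations, 20% DMSO-saline) run in duplicate. OD530 read before and after 35°C, 48 h. Line values are top test concentrations; no-growth endpoints give MIC/MFC.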
# LLC-PK1 = assay: Cytotoxicity against pig LLC-PK1 cells up to 32 uM by neutral red method; format: cell-based, Sus scrofa; how it was run: as §2
# Candida albicans [7] = assay: Antifungal activity against Candida albicans ATCC 14053 after 48 hrs by CLSI method; format: functional, organism-based; details: ATCC 14053, 48 h; how it was run: as §1
# Candida albicans [8] = assay: Antifungal activity against Candida albicans ATCC 32354 after 48 hrs by CLSI method; format: functional, organism-based; details: ATCC 32354, 48 h; how it was run: as §1
# Candida albicans [9] = assay: Antifungal activity against Candida albicans ATCC 60193 after 48 hrs by CLSI method; format: functional, organism-based; details: ATCC 60193, 48 h; how it was run: as §1
# Aspergillus fumigatus [10] = assay: Antifungal activity against Aspergillus fumigatus ATCC 90906 at 178.3 uM after 48 hrs by CLSI method; format: functional, organism-based
# [11] = tested on: Trichophyton mentagrophytes; assay: Antifungal activity against Trichophyton mentagrophytes ATCC MYA-4439 by CLSI method; format: functional, organism-based; how it was run: as §3
# Aspergillus niger = assay: Antifungal activity against Aspergillus niger ATCC 16404 at 178.3 uM after 48 hrs by CLSI method; format: functional, organism-based
# Aspergillus fumigatus [12] = assay: Antifungal activity against Aspergillus fumigatus ATCC 204305 at 178.3 uM after 48 hrs by CLSI method; format: functional, organism-based
# Candida albicans [13] = assay: Antifungal activity against Candida albicans ATCC 200955 after 48 hrs by CLSI method; format: functional, organism-based; details: ATCC 200955, 48 h; how it was run: as §1
# SK-MEL = assay: Cytotoxicity against human SK-MEL cells up to 32 uM by neutral red method; format: cell-based; how it was run: as §2
# Aspergillus flavus = assay: Antifungal activity against Aspergillus flavus ATCC 204304 at 178.3 uM after 48 hrs by CLSI method; format: functional, organism-based
# Nakaseomyces glabratus = assay: Antifungal activity against Candida glabrata ATCC 90030 at 178.3 uM after 48 hrs by CLSI method; format: functional, organism-based; how it was run: as §4
# Candida tropicalis [14] = assay: Antifungal activity against Candida tropicalis ATCC 750 at 178.3 uM after 48 hrs by CLSI method; format: functional, organism-based; how it was run: as §6
# Trichophyton rubrum [15] = assay: Antifungal activity against Trichophyton rubrum ATCC MYA-4438 by CLSI method; format: functional, organism-based; how it was run: as §3
# Vero = assay: Cytotoxicity against African green monkey Vero cells up to 32 uM by neutral red method; format: cell-based; details: chlorocebus sabaeus; how it was run: as §2
# Candida albicans [16] = assay: Antifungal activity against Candida albicans ATCC 90028 after 48 hrs by CLSI method; format: functional, organism-based; details: ATCC 90028, 48 h; how it was run: as §1
# Pichia kudriavzevii = assay: Antifungal activity against Candida krusei ATCC 6258 after 48 hrs by CLSI method; format: functional, organism-based; details: ATCC 6258, 48 h; how it was run: as §4
# Trichophyton rubrum [17] = assay: Antifungal activity against Trichophyton rubrum ATCC 10218 by CLSI method; format: functional, organism-based; how it was run: as §3
# Candida albicans [18] = assay: Antifungal activity against Fluconazole resistant Candida albicans clinical isolate 1 after 48 hrs by CLSI method; format: functional, organism-based; how it was run: as §1
# Cryptococcus neoformans [19] = assay: Antifungal activity against Cryptococcus neoformans ATCC 90113 at 178.3 uM after 72 hrs by CLSI method; format: functional, organism-based
# How it was run: (§7)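 SD broth replaced RPMI because growth in RPMI was poor; other CLSI conditions were kept. Inoculum was 1.5 × 10³ CFU/ml from colonies on SD agar, checked by plating. Twofold serial dilutions (11 concentrations) in 20% DMSO-saline were tested in duplicate. OD530 was read before and after incubation at 35°C for 72 h. Percent growth gave IC50; the MIC is the lowest concentration with no detectable growth.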
# Cryptococcus neoformans [20] = assay: Antifungal activity against Cryptococcus neoformans ATCC 66031 after 72 hrs by CLSI method; format: functional, organism-based; details: ATCC 66031, 72 h; how it was run: as §7
# Cryptococcus neoformans [21] = assay: Antifungal activity against Cryptococcus neoformans ATCC 66031 at 178.3 uM after 72 hrs by CLSI method; format: functional, organism-based; how it was run: as §7
# Candida albicans [22] = assay: Antifungal activity against Candida albicans ATCC 32354 at 178.3 uM after 48 hrs by CLSI method; format: functional, organism-based; how it was run: as §4
# Trichophyton rubrum [23] = assay: Antifungal activity against Trichophyton rubrum ATCC MYA-4438 at 178.3 uM after 5 days by CLSI method; format: functional, organism-based
# Candida albicans [24] = assay: Antifungal activity against Candida albicans ATCC 200955 at 178.3 uM after 48 hrs by CLSI method; format: functional, organism-based; how it was run: as §4
# Candida tropicalis [25] = assay: Antifungal activity against Candida tropicalis ATCC 750 after 48 hrs by CLSI method; format: functional, organism-based; details: ATCC 750, 48 h; how it was run: as §6
# BT-549 = assay: Cytotoxicity against human BT549 cells up to 32 uM by neutral red method; format: cell-based; how it was run: as §2
structure (smiles),measurement,setting,value
CCCCCCCCCCCC#CCCCCC(=O)O [6-OCTADECYNOIC ACID],IC50,Candida albicans [1],3600 nM
same,MIC,Candida albicans [1],16.7 µM
same,Activity,KB,Non-toxic
same,IC50,[2],1300 nM
same,MFC,[2],2.8 µM
same,MIC,[2],2.1 µM
same,Activity,Candida albicans [3],inactive
same,IC50,Aspergillus fumigatus [4],18700 nM
same,MIC,Aspergillus fumigatus [4],178 µM
same,Activity,Candida albicans [5],inactive
same,Activity,SK-OV-3,Non-toxic
same,Activity,Candida albicans [6],inactive
same,Activity,Mus musculus,Non-toxic
same,Activity,Candida parapsilosis,inactive
same,Activity,LLC-PK1,Non-toxic
same,IC50,Candida albicans [7],1000 nM
same,MFC,Candida albicans [7],5.6 µM
same,MIC,Candida albicans [7],2.8 µM
same,IC50,Candida albicans [8],4000 nM
same,MIC,Candida albicans [8],27.9 µM
same,IC50,Candida albicans [9],3000 nM
same,MIC,Candida albicans [9],5.6 µM
same,Activity,Aspergillus fumigatus [10],inactive
same,IC50,[11],1200 nM
same,MFC,[11],2.8 µM
same,MIC,[11],2.8 µM
same,Activity,Aspergillus niger,inactive
same,Activity,Aspergillus fumigatus [12],inactive
same,IC50,Candida albicans [13],1900 nM
same,MIC,Candida albicans [13],11.1 µM
same,Activity,SK-MEL,Non-toxic
same,Activity,Aspergillus flavus,inactive
same,Activity,Nakaseomyces glabratus,inactive
same,Activity,Candida tropicalis [14],inactive
same,IC50,Trichophyton rubrum [15],1800 nM
same,MIC,Trichophyton rubrum [15],5.6 µM
same,Activity,Vero,Non-toxic
same,IC50,Candida albicans [16],2000 nM
same,MFC,Candida albicans [16],11.1 µM
same,MIC,Candida albicans [16],2.8 µM
same,IC50,Pichia kudriavzevii,3400 nM
same,MIC,Pichia kudriavzevii,5.6 µM
same,IC50,Trichophyton rubrum [17],2700 nM
same,MFC,Trichophyton rubrum [17],11.1 µM
same,MIC,Trichophyton rubrum [17],5.6 µM
same,IC50,Candida albicans [18],4200 nM
same,MIC,Candida albicans [18],13.9 µM
same,Activity,Cryptococcus neoformans [19],inactive
same,IC50,Cryptococcus neoformans [20],1400 nM
same,Activity,Cryptococcus neoformans [21],inactive
same,Activity,Candida albicans [22],inactive
same,Activity,Trichophyton rubrum [23],inactive
same,Activity,Candida albicans [24],inactive
same,IC50,Candida tropicalis [25],6300 nM
same,MIC,Candida tropicalis [25],111 µM
same,Activity,BT-549,Non-toxic
